# Laboratory results from ChEMBL document CHEMBL1137500, “Inhibitors of type III secretion in Yersinia: design, synthesis and multivariate QSAR of 2-arylsulfonylamino-benzanilides” (Bioorg Med Chem, 2007).
# Calls of active or inactive are those of the source. The calls are words filed in the database; no cut-off is given here.
# Tests used:
# [1] = system: Yersinia pseudotuberculosis; assay: Effect on T3S in Yersinia pseudotuberculosis 3 pIB29 assessed as inhibition of light emission at 100 uM by luciferase reporter gene assay
# How it was run: (§1)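 Strain YPIII-pIB29 (yopE-luxAB transcriptional fusion, lacking YopH), grown overnight at ambient temperature in BHI with 5 mM EGTA and 20 mM MgCl2 to deplete calcium, then adjusted to OD600 0.15-0.25. Compounds in DMSO (≤1% final) at 100, 50, 20 or 10 µM final, in triplicate. Plates shaken 1 h at ambient temperature, then 2 h at 37 °C. Decanal added within 30 min and luminescence read at once. Result is % inhibition of light versus control.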
# [2] = system: Yersinia pseudotuberculosis; assay: Effect on T3S in Yersinia pseudotuberculosis 3 pIB29 assessed as inhibition of light emission at 50 uM by luciferase reporter gene assay; how it was run: as §1
# [3] = system: Yersinia pseudotuberculosis; assay: Effect on T3S in Yersinia pseudotuberculosis 3 pIB29 assessed as inhibition of light emission at 20 uM by luciferase reporter gene assay; how it was run: as §1
# [4] = system: Yersinia pseudotuberculosis; assay: Effect on T3S in Yersinia pseudotuberculosis 3 pIB29 assessed as inhibition of light emission at 10 uM by luciferase reporter gene assay; how it was run: as §1
# [5] = target: Tyrosine-protein phosphatase YopH (Yersinia pseudotuberculosis serotype I (strain IP32953)) (UniProt P08538); assay: Inhibition of Yersinia pseudotuberculosis YP3-pIB102 YopH at 100 uM
# How it was run: (§2)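 Strain YPIII-pIB102 grown overnight at 26 °C in BHI with 25 µg/ml chloramphenicol. Diluted to OD600 0.08 in calcium-depleted BHI (5 mM EGTA, 20 mM MgCl2), with compound at 100, 50, 20 or 10 µM, and shaken 2 h at 37 °C. Culture aliquot added to 25 mM p-nitrophenyl phosphate, 40 mM MES pH 5.0 and 1.6 mM DTT for 15 min at 37 °C. Stopped with NaOH and read at A405. Triplicates; result is % inhibition of secreted YopH activity.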
# [6] = target: Tyrosine-protein phosphatase YopH (Yersinia pseudotuberculosis serotype I (strain IP32953)) (UniProt P08538); assay: Inhibition of Yersinia pseudotuberculosis YP3-pIB102 YopH at 50 uM; how it was run: as §2
# [7] = target: Tyrosine-protein phosphatase YopH (Yersinia pseudotuberculosis serotype I (strain IP32953)) (UniProt P08538); assay: Inhibition of Yersinia pseudotuberculosis YP3-pIB102 YopH at 20 uM; how it was run: as §2
# [8] = target: Tyrosine-protein phosphatase YopH (Yersinia pseudotuberculosis serotype I (strain IP32953)) (UniProt P08538); assay: Inhibition of Yersinia pseudotuberculosis YP3-pIB102 YopH at 10 uM; how it was run: as §2
# [9] = system: Yersinia pseudotuberculosis; assay: Growth inhibition of Yersinia pseudotuberculosis; format: functional, organism-based
# How it was run: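 Wild-type YPIII-pIB102 diluted to OD600 0.05-0.1 in BHI with 2.5 mM CaCl2. Grown at 37 °C with shaking, with compound at 10, 20, 50 or 100 µM. Absorbance read at 600 nm periodically, or at 595 nm hourly, over six hours and compared with the control growth curve.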
# Tyrosine-protein phosphatase YopH (Yersinia pseudotuberculosis serotype I (strain IP32953)), sequence (P08538 whole entry): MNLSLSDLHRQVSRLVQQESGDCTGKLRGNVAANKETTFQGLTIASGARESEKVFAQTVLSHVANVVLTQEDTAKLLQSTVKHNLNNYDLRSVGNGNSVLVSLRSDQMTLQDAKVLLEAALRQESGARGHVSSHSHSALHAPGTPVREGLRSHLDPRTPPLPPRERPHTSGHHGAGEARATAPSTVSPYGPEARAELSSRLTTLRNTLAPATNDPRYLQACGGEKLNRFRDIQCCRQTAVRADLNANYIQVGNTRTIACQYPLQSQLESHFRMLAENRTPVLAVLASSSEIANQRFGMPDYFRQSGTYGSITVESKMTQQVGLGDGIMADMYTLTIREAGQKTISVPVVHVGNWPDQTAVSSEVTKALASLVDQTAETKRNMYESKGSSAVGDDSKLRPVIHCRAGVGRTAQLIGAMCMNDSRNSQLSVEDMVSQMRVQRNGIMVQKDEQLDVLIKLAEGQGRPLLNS
SMILES,inhibition [1] [%],inhibition [2] [%],inhibition [3] [%],inhibition [4] [%],inhibition [5] [%],inhibition [6] [%],inhibition [7] [%],inhibition [8] [%],Activity [9]
O=C(Nc1ccc2c(c1)OCO2)c1ccc(Cl)cc1NS(=O)(=O)c1ccccc1,15,10,7,4,34,25,19,14,inactive
O=C(Nc1ccc(F)c(Cl)c1)c1cc(Cl)ccc1NS(=O)(=O)c1ccc(Cl)c(Cl)c1,,,,,,,,,inactive
O=C(Nc1ccc2cccnc2c1)c1cc(Cl)ccc1NS(=O)(=O)c1ccccc1,10,7,2,0,,,,,inactive
O=C(Nc1ccc(Cl)c(Cl)c1)c1ccc(Cl)cc1NS(=O)(=O)c1cccc2nsnc12,68,71,61,35,,,,,inactive
O=C(Nc1ccc(Cl)c(Cl)c1)c1cc(Cl)ccc1NS(=O)(=O)c1ccccc1,70,73,70,58,,,,,inactive
O=C(Nc1ccc(F)cc1)c1cc(Cl)ccc1NS(=O)(=O)c1cc(Cl)cc(Cl)c1O,88,79,43,13,,,,,inactive
O=C(Nc1ccccc1)c1cc(Cl)ccc1NS(=O)(=O)c1cccc2nsnc12,20,9,1,-2,,,,,inactive
O=C(Nc1ccc(F)cc1)c1cc(F)c(F)cc1NS(=O)(=O)c1cccc(F)c1,75,71,51,22,70,63,54,27,inactive
COc1ccc(NC(=O)c2ccc(Cl)cc2NS(=O)(=O)c2ccc(Cl)c(Cl)c2)cc1,72,72,67,43,34,35,60,35,inactive
O=C(Nc1ccc(F)cc1)c1ccc(Cl)cc1NS(=O)(=O)c1ccc(Cl)c(Cl)c1,,,,,,,,,inactive
CC(=O)c1ccc(S(=O)(=O)Nc2cc(Cl)ccc2C(=O)Nc2ccc(F)c(Cl)c2)cc1,72,70,33,11,,,,,inactive
Cc1ccc(S(=O)(=O)Nc2cc(F)c(F)cc2C(=O)Nc2ccc(Cl)c(Cl)c2)cc1,2,1,9,57,,,,,inactive
O=C(Nc1cccc(Cl)c1)c1cc(Cl)ccc1NS(=O)(=O)c1cccc2nsnc12,55,47,13,3,,,,,inactive
O=C(Nc1ccc(F)c(F)c1)c1ccc(Cl)cc1NS(=O)(=O)c1cccc2nsnc12,63,50,17,9,,,,,inactive
CN(C)c1ccc(NC(=O)c2cc(Cl)ccc2NS(=O)(=O)c2ccccc2)cc1,1,2,1,0,,,,,inactive
COc1ccc(NC(=O)c2ccc(Cl)cc2NS(=O)(=O)c2cccc(F)c2)cc1,51,32,9,5,,,,,inactive
O=C(Nc1ccc(Cl)c(Cl)c1)c1ccccc1NS(=O)(=O)c1cccc2nsnc12,13,11,10,5,,,,,inactive
O=C(Nc1ccc2c(c1)OCO2)c1ccc(Cl)cc1NS(=O)(=O)c1ccc(Cl)c(Cl)c1,69,74,66,37,59,64,60,33,inactive
O=C(Nc1ccc(Cl)c(Cl)c1)c1cc(F)c(F)cc1NS(=O)(=O)c1cccc([N+](=O)[O-])c1,90,79,33,9,81,74,67,26,inactive
O=C(Nc1ccc(Cl)c(Cl)c1)c1cc(F)c(F)cc1NS(=O)(=O)c1cccc2nsnc12,80,66,39,9,,,,,inactive
O=C(Nc1ccc(F)c(F)c1)c1cc(F)c(F)cc1NS(=O)(=O)c1cccc([N+](=O)[O-])c1,49,23,2,-2,,,,,inactive
O=C(Nc1ccc2cccnc2c1)c1cc(Cl)ccc1NS(=O)(=O)c1ccc(Cl)c(Cl)c1,52,59,51,18,,,,,inactive
O=C(Nc1ccc(Cl)c(Cl)c1)c1cc(F)c(F)cc1NS(=O)(=O)c1cc(Cl)cc(Cl)c1O,92,92,85,69,81,80,82,57,inactive
O=C(Nc1ccc(F)c(F)c1)c1ccc(Cl)cc1NS(=O)(=O)c1cc(Cl)cc(Cl)c1O,87,86,50,15,,,,,inactive
O=C(Nc1ccc(Cl)cc1)c1ccccc1NS(=O)(=O)c1cccc2nsnc12,18,12,5,-1,,,,,inactive
CN(C)c1ccc(NC(=O)c2cc(Cl)ccc2NS(=O)(=O)c2cccc([N+](=O)[O-])c2)cc1,7,8,4,3,,,,,inactive
O=C(Nc1ccc(Cl)c(Cl)c1)c1cc(Cl)ccc1NS(=O)(=O)c1cccc2nsnc12,62,69,68,48,63,66,62,19,inactive
